Test results taken from ChEMBL document CHEMBL1154748, “4-Pyridylanilinothiazoles that selectively target von Hippel-Lindau deficient renal cell carcinoma cells by inducing autophagic cell death” (2010).
Calls of active or inactive are those of the source. The calls are words filed in the database; no cut-off is given here.

Tests used:
[1] = Growth inhibition of VHL-null human RCC4 cells after 4 days by XTT assay; format: functional; details: RCC4, 96 h
Outline: (§1)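 XTT read-out: 5000 cells/well plated, vehicle or drug added next day, 4-day exposure. Then phenol red-free medium with 0.3 mg/mL XTT, 20% FCS and 2.65 μg/mL N-methyldibenzopyrazine methyl sulfate, 1-2 h at 37 °C, absorbance at 450 nm. GI50 by linear interpolation; single determinations in triplicate. Ratio is the intraexperiment RCC4-VHL GI50 / RCC4 GI50.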

[2] = Ratio of IC50 for human RCC4-VHL cells to IC50 for VHL-null human RCC4 cells; format: functional; outline: as §1
RCC4 = assay: Induction of autophagy in VHL-null human RCC4 cells assessed as intracytoplasmic vacuoles at 5 uM after 24 h

SMILES | GI50 [1] [µM] | RatioGI50 [2] | Activity (RCC4)
CC(=O)Nc1cnccc1-c1csc(Nc2cccc(C)c2)n1 | 33.3 | 1 | 
Fc1ccccc1Nc1nc(-c2ccncc2)cs1 | 14.3 | >2.8 | 
Cc1cccc(Nc2nc(-c3ccnc(CCCO)c3)cs2)c1 | 5.2 | >7.7 | 
CC(C)c1cccc(Nc2nc(-c3ccncc3)cs2)c1 | 17 | 1.4 | 
Cc1ccc(Nc2nc(-c3ccncc3)cs2)cc1 | 2.5 | 20 | 
Cc1cccc(Nc2nc(-c3ccncc3)c(CO)s2)c1 | 7 | 2.4 | 
COc1cc(Nc2nc(-c3ccncc3)cs2)cc(OC)c1OC | > 40 |  | 
C#Cc1cc(-c2csc(Nc3cccc(C)c3)n2)ccn1 | 17.8 | >2.2 | 
O=[N+]([O-])c1ccccc1Nc1nc(-c2ccncc2)cs1 | > 40 |  | 
Cc1cccc(Nc2nc(-c3ccncc3Cl)cs2)c1 | 2.9 | >13.8 | Active
Oc1ccc(Nc2nc(-c3cccnc3)cs2)cc1 | > 40 |  | 
Oc1ccc(Nc2nc(-c3ccncc3)cs2)cc1 | 5.3 | 8 | 
Cc1cccc(CNc2nc(-c3ccncc3)cs2)c1 | > 40 |  | 
Cc1cccc(N(CCO)c2nc(-c3ccncc3)cs2)c1 | > 40 |  | 
Clc1ccccc1Nc1nc(-c2ccncc2)cs1 | 27.6 | >1.4 | 
Cc1cccc(Nc2nc(-c3ccncc3[N+](=O)[O-])cs2)c1 | 8.2 | 4.1 | 
Clc1cccc(Nc2nc(-c3ccncc3)cs2)c1 | 3 | 5 | 
COC(=O)/C=C/c1sc(Nc2cccc(C)c2)nc1-c1ccncc1 | 2.5 | 2.8 | 
CCN(c1cccc(C)c1)c1nc(-c2ccncc2)cs1 | 40 | 0.6 | 
Cc1cccc(Nc2nc(-c3cccnc3)cs2)c1 | > 40 |  | 
CN(C)CCc1ccc(Nc2nc(-c3ccncc3)cs2)cc1 | 50 | 1.2 | 
Cc1cccc(Nc2nc(-c3ccncc3)c(C(=O)N(C)C)s2)c1 | 16 | >2.5 | 
Cc1cccc(Nc2nc(-c3ccncc3)c(CCCN3CCOCC3)s2)c1 | 5.8 | 1.6 | 
CC(C)(C)c1cccc(Nc2nc(-c3ccncc3)cs2)c1 | > 40 |  | 
O=[N+]([O-])c1ccc(Nc2nc(-c3ccncc3)cs2)cc1 | > 40 |  | 
c1cc(-c2csc(Nc3ccc4c(c3)OCO4)n2)ccn1 | > 40 |  | 

SMILES | GI50 [1] [µM] | RatioGI50 [2] | Activity (RCC4)
N#Cc1cccc(Nc2nc(-c3ccncc3)cs2)c1 | > 40 |  | 
CCOC(=O)c1sc(Nc2ccc3c(c2)CCC3)nc1-c1ccncc1 | > 40 |  | 
COc1cc(Nc2nc(-c3ccncc3)cs2)cc(OC)c1 | > 40 |  | 
Fc1ccc(Nc2nc(-c3ccncc3)cs2)cc1 | 6 | >7 | 
c1ccc(Nc2nc(-c3ccncc3)cs2)cc1 | 7 | >10 | 
Cc1cccc(Nc2nc(-c3ccncc3)c(CN3CCCCC3)s2)c1 | 13 | 1.9 | 
CC(=O)c1ccc(-c2cnccc2-c2csc(Nc3cccc(C)c3)n2)cc1 | 3.9 | 9 | 
Cc1cccc(Nc2nc(-c3ccncc3C#CCO)cs2)c1 | 0.24 | 11.9 | Active
Cc1ccc(C(=O)Nc2nc(-c3ccncc3)cs2)cc1 | > 40 |  | 
Clc1ccc(Nc2nc(-c3ccncc3)cs2)cc1 | 38 | >2 | 
Cc1ccccc1Nc1nc(-c2ccncc2)cs1 | > 40 |  | 
COC(=O)CCc1sc(Nc2cccc(C)c2)nc1-c1ccncc1 | > 40 |  | 
Oc1ccccc1Nc1nc(-c2ccncc2)cs1 | 12.8 | >3.1 | 
Cc1cccc(C(=O)Nc2nc(-c3ccncc3)cs2)c1 | > 40 |  | 
Oc1cccc(Nc2nc(-c3ccncc3)cs2)c1 | 28.5 | >3 | 
Cc1cccc(Nc2nc(-c3cc[n+]([O-])cc3)cs2)c1 | > 40 |  | 
c1ccc(Nc2nc(-c3cccnc3)cs2)cc1 | > 40 |  | 
CN(C)CCOc1ccc(Nc2nc(-c3ccncc3)cs2)cc1 | 60 | 1.3 | 
Cc1cc(Nc2nc(-c3ccncc3)cs2)ccc1O | 70 | 2.3 | 
Cc1cccc(Nc2nc(-c3ccnc(C)c3)cs2)c1 | > 40 |  | 
Cc1cccc(Nc2nc(-c3ccncc3)c(CN(C)C)s2)c1 | 16 | 2.3 | 
C#Cc1cnccc1-c1csc(Nc2cccc(C)c2)n1 | 1.35 | 4.4 | 
Cc1ccc(Nc2nc(-c3ccncc3)c(CO)s2)cc1 | 14 | 1.2 | 
Cc1cccc(Nc2nc(-c3ccnc(F)c3)cs2)c1 | 4.5 | >8.9 | 
FC(F)(F)c1ccc(Nc2nc(-c3ccncc3)cs2)cc1 | > 40 |  | 
